Experimental data reported in article PMC6045484 (ACS Omega, 2018).
Values after ≈ are worked out from the molar mass of the structure shown.

What was measured:
P. falciparum (D6) = experiment: in vitro antimalarial activity, plasmodial LDH; assay type: cell-based, Plasmodium falciparum; details: Plasmodium falciparum, D6, 72 h, read-out: P. falciparum (D6) IC50
[1] = test system: M. intracellulare (ATCC23068); experiment: in vitro antibacterial activity, modified alamarBlue procedure; assay type: cell-based, Mycobacterium intracellulare; details: Mycobacterium intracellulare; for IC50: ATCC23068, read-out: IC50 (concentration that affords 50% growth inhibition), M. intracellulare; for MBC: ATCC23068, read-out: MBC (minimum bactericidal concentration), M. intracellulare; for MIC: ATCC23068, read-out: MIC, M. intracellulare
Summary of the method: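 Modified alamarBlue microplate method. Test compound serially diluted in 20% DMSO/saline, duplicate wells, up to 20 μg/mL. Inoculum 2.0 × 10^6 CFU/mL in Middlebrook 7H9 with OADC, pH 7.3, containing 5% alamarBlue. Incubated 70–74 h at 37 °C, 10% CO2; fluorescence 544ex/590em read before and after. MIC: no blue-to-pink change. MBC by subculturing blue wells on agar. Ciprofloxacin control.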

C. albicans ATCC90028 = experiment: in vitro antifungal activity; assay type: cell-based, Candida albicans; details: Candida albicans; for IC50: ATCC90028, read-out: C. albicans IC50; for MFC: ATCC90028, read-out: C. albicans MFC; for MIC: ATCC90028, read-out: C. albicans MIC
Summary of the method: (§1)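 Modified NCCLS broth method in Sabouraud dextrose. Inoculum set by OD630 to 1.5 × 10^3 CFU/mL. Test compound serially diluted in 20% DMSO/saline, duplicate wells, up to 20 μg/mL. Incubated 70–74 h at 35 °C; 530 nm read before and after. IC50 is 50% growth inhibition; MIC is no detectable growth. MFC from clear wells subcultured on agar. Amphotericin B control.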

SA (ATCC29213) = experiment: in vitro antibacterial activity; assay type: cell-based; details: Staphylococcus aureus; for IC50: ATCC29213, read-out: IC50 (concentration that affords 50% growth inhibition), SA; for MBC: ATCC29213, read-out: MBC (minimum bactericidal concentration), SA; for MIC: ATCC29213, read-out: MIC, SA
Summary of the method: (§2)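 Test compound serially diluted in 20% DMSO/saline and plated in duplicate, up to 20 μg/mL. Inoculum in cation-adjusted Mueller–Hinton broth, pH 7.3, set by OD630 to 5 × 10^5 CFU/mL. Incubated 16–20 h at 35 °C; 530 nm read before and after. IC50 is 50% growth inhibition; MIC is no detectable growth. MBC from clear wells subcultured on agar. Ciprofloxacin control.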

[2] = test system: SK-MEL, KB, BT-549, SK-OV-3, VERO and LLC-PK1 cells; experiment: cytotoxicity, neutral red uptake assay; assay type: cell-based, mammalian; details: highest test concentration 4760 ng/mL
Summary of the method: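 Cells seeded at 25 000/well and allowed 24 h to reach confluence. Test compound was then added and incubated 48 h. Viable cells were counted by a modified neutral red uptake method. The panel was four human cancer lines and two noncancerous mammalian kidney lines. Doxorubicin served as positive control and DMSO as negative control.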

C. neoformans ATCC90113 = experiment: in vitro antifungal activity; assay type: cell-based, Cryptococcus neoformans; details: Cryptococcus neoformans; for IC50: ATCC90113, read-out: C. neoformans IC50; for MFC: ATCC90113, read-out: C. neoformans MFC; for MIC: ATCC90113, read-out: C. neoformans MIC
Summary of the method: as §1

P. falciparum (W2) = experiment: in vitro antimalarial activity, plasmodial LDH; assay type: cell-based, Plasmodium falciparum; details: Plasmodium falciparum, W2, 72 h, read-out: P. falciparum (W2) IC50, CQ-resistant W2 strain, 72 h
Summary of the method: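 P. falciparum-infected erythrocytes (2% parasitemia, 2% hematocrit) in RPMI 1640 with 10% human serum and 60 μg/mL amikacin. Exposed to test compound dilutions for 72 h at 37 °C under 90% N2/5% O2/5% CO2. LDH measured with Malstat reagent (30 min, room temperature), then NBT/PES for 1 h in the dark, stopped with 5% acetic acid, read at 650 nm. IC50 from dose-response curves.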

MRSA (ATCC33591) = experiment: in vitro antibacterial activity; assay type: cell-based, methicillin-resistant Staphylococcus aureus; details: Staphylococcus aureus, ATCC33591|MRSA, read-out: MIC, MRSA
Summary of the method: as §2

A. fumigatus ATCC 90906 = experiment: in vitro antifungal activity; assay type: cell-based, Aspergillus fumigatus; details: Aspergillus fumigatus; for IC50: ATCC90906, read-out: A. fumigatus IC50; for MFC: ATCC90906, read-out: A. fumigatus MFC; for MIC: ATCC90906, read-out: A. fumigatus MIC
Summary of the method: as §1

[3] = test system: L. donovani promastigotes; experiment: in vitro antileishmanial activity, alamarBlue assay; assay type: cell-based, Leishmania donovani; details: Leishmania donovani, 48 h; for IC50: read-out: L. donovani IC50, promastigotes, 48 h; for IC90: read-out: L. donovani IC90, promastigotes, 48 h

Row | SMILES | IC50 (P. falciparum (D6)) | IC50 [1] | MBC [1] | MIC [1] | IC50 (C. albicans ATCC90028) | MFC (C. albicans ATCC90028) | MIC (C. albicans ATCC90028) | IC50 (SA (ATCC29213)) | MBC (SA (ATCC29213)) | MIC (SA (ATCC29213)) | cytotoxicity CTX [2] | IC50 (C. neoformans ATCC90113) | MFC (C. neoformans ATCC90113) | MIC (C. neoformans ATCC90113) | IC50 (P. falciparum (W2)) | MIC (MRSA (ATCC33591)) | IC50 (A. fumigatus ATCC 90906) | MFC (A. fumigatus ATCC 90906) | MIC (A. fumigatus ATCC 90906) | IC50 [3] | other results
1 | CCCCCCOc1c(OC)cc(NC(C)CCCN)c2nc(C(C)(C)C)cc(C)c12 (stereo not drawn) [compound 52, N^4-(5-Hexyloxy-2-tert-butyl-6-methoxy-4-methylquinolin-8-yl)pentane-1,4-diamine] | > 4.76 µg/mL | 3.43 µg/mL (≈ 7.98 µM) | 5 µg/mL (≈ 11.6 µM) | 5 µg/mL (≈ 11.6 µM) | 5.91 µg/mL (≈ 13.8 µM) | 10 µg/mL (≈ 23.3 µM) | 10 µg/mL (≈ 23.3 µM) | 2.83 µg/mL (≈ 6.59 µM) | 5 µg/mL (≈ 11.6 µM) | 5 µg/mL (≈ 11.6 µM) | NC (NC, not cytotoxic up to 4760 ng/mL (4.76 μg/mL)) | 0.84 µg/mL (≈ 1.96 µM) | 2.5 µg/mL (≈ 5.82 µM) | 1.25 µg/mL (≈ 2.91 µM) | > 4.76 µg/mL | 5 µg/mL (≈ 11.6 µM) | 19 µg/mL (≈ 44.2 µM) | > 20 µg/mL | > 20 µg/mL | 1.77 µg/mL (≈ 4.12 µM) | IC90 [3]: 2.55 µg/mL (≈ 5.94 µM)
2 | CCCCCCCOc1c(OC)cc(NC(C)CCCN)c2nc(C(C)(C)C)cc(C)c12 (stereo not drawn) [compound 53, N^4-(5-Heptyloxy-2-tert-butyl-6-methoxy-4-methylquinolin-8-yl)pentane-1,4-diamine] | 2 µg/mL (≈ 4.51 µM) | 3.12 µg/mL (≈ 7.03 µM) | 5 µg/mL (≈ 11.3 µM) | 5 µg/mL (≈ 11.3 µM) | 5.06 µg/mL (≈ 11.4 µM) | 10 µg/mL (≈ 22.5 µM) | 10 µg/mL (≈ 22.5 µM) | 1.33 µg/mL (≈ 3 µM) | 5 µg/mL (≈ 11.3 µM) | 2.5 µg/mL (≈ 5.63 µM) | NC (NC, not cytotoxic up to 4760 ng/mL (4.76 μg/mL)) | 0.67 µg/mL (≈ 1.51 µM) | 1.25 µg/mL (≈ 2.82 µM) | 1.25 µg/mL (≈ 2.82 µM) | 1.3 µg/mL (≈ 2.93 µM) | 2.5 µg/mL (≈ 5.63 µM) | 19.3 µg/mL (≈ 43.5 µM) | > 20 µg/mL | > 20 µg/mL | 0.84 µg/mL (≈ 1.89 µM) | IC90 [3]: 1.95 µg/mL (≈ 4.4 µM)
3 | CCCCCCCCOc1c(OC)cc(NC(C)CCCN)c2nc(C(C)(C)C)cc(C)c12 (stereo not drawn) [compound 54, N^4-(5-Octyloxy-2-tert-butyl-6-methoxy-4-methylquinolin-8-yl)pentane-1,4-diamine] | > 4.76 µg/mL | 18.6 µg/mL (≈ 40.6 µM) | > 20 µg/mL | > 20 µg/mL | > 20 µg/mL | > 20 µg/mL | > 20 µg/mL | > 20 µg/mL | > 20 µg/mL | > 20 µg/mL | NC (NC, not cytotoxic up to 4760 ng/mL (4.76 μg/mL)) | 9.96 µg/mL (≈ 21.8 µM) | > 20 µg/mL | > 20 µg/mL | > 4.76 µg/mL | > 20 µg/mL | > 20 µg/mL | > 20 µg/mL | > 20 µg/mL | 9.74 µg/mL (≈ 21.3 µM) | IC90 [3]: 15.6 µg/mL (≈ 34 µM)
4 | CCCCCCOc1c(OC)cc(NC(C)CCCNC(=O)C(N)CCCNC(=N)N)c2nc(C(C)(C)C)ccc12 (stereo not drawn) [compound 101, 2-Amino-N-(4-(2-tert-butyl-5-(hexyloxy)-6-methoxyquinolin-8-ylamino)pentyl)-5-guanidinopentanamide] | 0.8 µg/mL (≈ 1.4 µM) | 18.4 µg/mL (≈ 32.2 µM) | > 20 µg/mL | 20 µg/mL (≈ 35 µM) | > 20 µg/mL | > 20 µg/mL | > 20 µg/mL | 8.87 µg/mL (≈ 15.5 µM) | > 20 µg/mL | > 20 µg/mL | NC (NC, not cytotoxic up to 4760 ng/mL (4.76 μg/mL)) | 14.3 µg/mL (≈ 25 µM) | > 20 µg/mL | > 20 µg/mL | 0.33 µg/mL (≈ 0.577 µM) | > 20 µg/mL | > 20 µg/mL | > 20 µg/mL | > 20 µg/mL | – | –
5 | CCCCCCCOc1c(OC)cc(NC(C)CCCNC(=O)C(N)CCCCN)c2nc(C(C)(C)C)ccc12 (stereo not drawn) [compound 109, 2,6-Diamino-N-(4-(2-tert-butyl-5-(heptyloxy)-6-methoxyquinolin-8-ylamino)-pentyl)hexanamide] | 0.8 µg/mL (≈ 1.43 µM) | > 20 µg/mL | > 20 µg/mL | > 20 µg/mL | > 20 µg/mL | > 20 µg/mL | > 20 µg/mL | > 20 µg/mL | > 20 µg/mL | > 20 µg/mL | NC (NC, not cytotoxic up to 4760 ng/mL (4.76 μg/mL)) | > 20 µg/mL | > 20 µg/mL | > 20 µg/mL | 0.68 µg/mL (≈ 1.22 µM) | > 20 µg/mL | > 20 µg/mL | > 20 µg/mL | > 20 µg/mL | – | –
6 | CCCCCCCOc1c(OC)cc(NC(C)CCCNC(=O)C(N)CCCN)c2nc(C(C)(C)C)ccc12 (stereo not drawn) [compound 110, 2,5-Diamino-N-(4-(2-tert-butyl-5-(heptyloxy)-6-methoxyquinolin-8-ylamino)-pentyl)pentanamide] | 3.2 µg/mL (≈ 5.88 µM) | > 20 µg/mL | > 20 µg/mL | > 20 µg/mL | > 20 µg/mL | > 20 µg/mL | > 20 µg/mL | > 20 µg/mL | > 20 µg/mL | > 20 µg/mL | NC (NC, not cytotoxic up to 4760 ng/mL (4.76 μg/mL)) | > 20 µg/mL | > 20 µg/mL | > 20 µg/mL | 1.6 µg/mL (≈ 2.94 µM) | > 20 µg/mL | > 20 µg/mL | > 20 µg/mL | > 20 µg/mL | – | –
